Laboratory results reported in ChEMBL document CHEMBL5724801, “EUbOPEN Chemogenomics Library - Multiplex” (2024).
Where “and” joins values, the source holds several entries; their conditions need not be identical. Identical values can stand only once.

System: HEK-293T
Assay: Multiplex assay against HEK293T
Type: toxicity, cell-based
Conditions: human
Summary of the method: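 Hoechst33342, BioTracker Green Microtubule Cytoskeleton Dye, MitoTracker Red and Annexin V Alexa Fluor 680 were added to live cells at seeding, and imaging on a CQ1 microscope at 37°C and 5% CO2 followed compound addition. Gating by CellPathfinder machine learning separated cells into Hoechst high-intensity objects or normal cells, then normal cells into healthy, pyknosed or fragmented nuclei, then pyknosed cells into mitotic or apoptotic. Per cents of healthy-nucleus cells are reported for the tubulin, mitochondrial-mass and membrane-permeability phenotypes.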

[1] = 12 h, 1 µM, compound concentration 1 uM
[2] = 12 h, 10 µM, compound concentration 10 uM
[3] = 24 h, 1 µM, compound concentration 1 uM
[4] = 24 h, 10 µM, compound concentration 10 uM
[5] = 48 h, 1 µM, compound concentration 1 uM
[6] = 48 h, 10 µM, compound concentration 10 uM

## C=C(C)[C@H]1CN[C@H](C(=O)O)[C@H]1CC(=O)O [KAINIC ACID]
[1]
  Population Apoptotic (%): 11.5% and 6.48%
  Population Fragmented Nuclei (%): 2.06% and 6.54%
  Population Healthy Nuclei (%): 64.6% and 22.88%
  Population Hoechst High Intensity Objects (%): 0%
  Population Membrane Permeable-Phenotype (%): 0.91% and 0%
  Population Mitochondria Different-Phenotype (%): 37.44% and 14.29%
  Population Mitotic Cells (%): 88.5% and 93.52%
  Population Normal (%): 100%
  Population Pyknosed Nuclei (%): 33.33% and 70.59%
  Total Cell Count: 339 and 153
[2]
  Population Apoptotic (%): 12.5% and 13.33%
  Population Fragmented Nuclei (%): 12.27% and 2.55%
  Population Hoechst High Intensity Objects (%): 0.26% and 0%
  Population Membrane Permeable-Phenotype (%): 0%
  Population Mitochondria Different-Phenotype (%): 22.58% and 24.24%
  Population Mitotic Cells (%): 87.5% and 86.67%
  Population Normal (%): 99.74% and 100%
  Total Cell Count: 384 and 157
[3]
  Population Apoptotic (%): 14% and 18.07%
  Population Fragmented Nuclei (%): 2.44% and 4.97%
  Population Healthy Nuclei (%): 77.19% and 43.48%
  Population Hoechst High Intensity Objects (%): 0%
  Population Membrane Permeable-Phenotype (%): 0.79% and 1.43%
  Population Mitochondria Different-Phenotype (%): 12.14% and 7.14%
  Population Mitotic Cells (%): 86% and 81.93%
  Population Normal (%): 100%
  Population Pyknosed Nuclei (%): 20.37% and 51.55%
  Population Tubulin-Different-Phenotype (%): 8.97% and 5.71%
[4]
  Population Apoptotic (%): 9.33% and 14.16%
  Population Fragmented Nuclei (%): 9.95% and 0%
  Population Healthy Nuclei (%): 77.19% and 40.84%
  Population Hoechst High Intensity Objects (%): 0%
  Population Membrane Permeable-Phenotype (%): 0.22% and 0%
  Population Mitochondria Different-Phenotype (%): 11.33% and 7.69%
  Population Mitotic Cells (%): 90.67% and 85.84%
  Population Normal (%): 100%
  Population Tubulin-Different-Phenotype (%): 4.89% and 1.28%
[5]
  Population Apoptotic (%): 7.41% and 12.12%
  Population Fragmented Nuclei (%): 6.01% and 2.75%
  Population Healthy Nuclei (%): 85.97% and 71.37%
  Population Hoechst High Intensity Objects (%): 0.07% and 0%
  Population Membrane Permeable-Phenotype (%): 5.09% and 4.4%
  Population Mitochondria Different-Phenotype (%): 10.62% and 17.03%
  Population Mitotic Cells (%): 92.59% and 87.88%
  Population Normal (%): 99.93% and 100%
[6]
  Population Apoptotic (%): 13.71% and 22.5%
  Population Fragmented Nuclei (%): 7.14% and 1.13%
  Population Healthy Nuclei (%): 83.02% and 68.8%
  Population Hoechst High Intensity Objects (%): 0% and 0.75%
  Population Membrane Permeable-Phenotype (%): 4.88% and 2.19%
  Population Mitochondria Different-Phenotype (%): 10.71% and 14.75%
  Population Mitotic Cells (%): 86.29% and 77.5%
  Population Normal (%): 100% and 99.25%

## CCCCCCNC(=O)Nc1ccc(S(=O)(=O)Nc2ccc(CCNC[C@H](O)COc3ccc(O)cc3)cc2)cc1 [L-755507]
[1]
  Population Apoptotic (%): 35% and 31%
  Population Fragmented Nuclei (%): 8% and 6%
  Population Healthy Nuclei (%): 84% and 83%
  Population Hoechst High Intensity Objects (%): 7%
  Population Membrane Permeable-Phenotype (%): 0%
  Population Mitochondria Different-Phenotype (%): 39% and 64%
  Population Mitotic Cells (%): 64% and 68%
  Population Normal (%): 92%
  Population Pyknosed Nuclei (%): 7% and 10%
  Population Tubulin-Different-Phenotype (%): 28% and 32%
  Total Cell Count: 494 and 403
[2]
  Population Apoptotic (%): 58% and 71%
  Population Fragmented Nuclei (%): 10% and 8%
  Population Healthy Nuclei (%): 74% and 79%
  Population Hoechst High Intensity Objects (%): 17% and 7%
  Population Membrane Permeable-Phenotype (%): 0%
  Population Mitochondria Different-Phenotype (%): 69% and 87%
  Population Mitotic Cells (%): 41% and 28%
  Population Normal (%): 82% and 92%
  Population Pyknosed Nuclei (%): 14% and 11%
  Population Tubulin-Different-Phenotype (%): 68% and 61%
  Total Cell Count: 384 and 341
[3]
  Population Apoptotic (%): 19% and 30%
  Population Fragmented Nuclei (%): 9% and 11%
  Population Healthy Nuclei (%): 80%
  Population Hoechst High Intensity Objects (%): 5% and 4%
  Population Membrane Permeable-Phenotype (%): 0%
  Population Mitochondria Different-Phenotype (%): 20% and 42%
  Population Mitotic Cells (%): 80% and 70%
  Population Normal (%): 94% and 95%
  Population Pyknosed Nuclei (%): 9% and 7%
  Population Tubulin-Different-Phenotype (%): 20% and 22%
  Total Cell Count: 634 and 547
[4]
  Population Apoptotic (%): 26% and 48%
  Population Fragmented Nuclei (%): 8% and 7%
  Population Healthy Nuclei (%): 80% and 83%
  Population Hoechst High Intensity Objects (%): 14% and 9%
  Population Membrane Permeable-Phenotype (%): 0%
  Population Mitochondria Different-Phenotype (%): 59% and 68%
  Population Mitotic Cells (%): 73% and 51%
  Population Normal (%): 85% and 90%
  Population Pyknosed Nuclei (%): 11% and 9%
  Population Tubulin-Different-Phenotype (%): 42% and 51%
  Total Cell Count: 461 and 402
[5]
  Population Apoptotic (%): 10% and 15%
  Population Fragmented Nuclei (%): 12% and 13%
  Population Healthy Nuclei (%): 81% and 80%
  Population Hoechst High Intensity Objects (%): 3% and 5%
  Population Membrane Permeable-Phenotype (%): 2%
  Population Mitochondria Different-Phenotype (%): 16% and 24%
  Population Mitotic Cells (%): 89% and 84%
  Population Normal (%): 96% and 94%
  Population Pyknosed Nuclei (%): 6%
  Population Tubulin-Different-Phenotype (%): 15% and 20%
  Total Cell Count: 1052 and 775
[6]
  Population Apoptotic (%): 46% and 65%
  Population Fragmented Nuclei (%): 15% and 13%
  Population Healthy Nuclei (%): 75% and 80%
  Population Hoechst High Intensity Objects (%): 11% and 8%
  Population Membrane Permeable-Phenotype (%): 1% and 0%
  Population Mitochondria Different-Phenotype (%): 36% and 47%
  Population Mitotic Cells (%): 53% and 34%
  Population Normal (%): 88% and 91%
  Population Pyknosed Nuclei (%): 9% and 5%
  Population Tubulin-Different-Phenotype (%): 32% and 39%
  Total Cell Count: 598 and 596
